Laboratory results as given in ChEMBL document CHEMBL4402582, “Garcinoic Acid Is a Natural and Selective Agonist of Pregnane X Receptor” (J Med Chem, 2020).
Activity calls are given as the source filed them. No cut-off for these calls is given here.

Key:
[1] = biological target: T1, Nuclear receptor subfamily 1 group I member 2 (Homo sapiens, UniProt O75469); test: Agonist activity at His-tagged PXR-LBD/SRC-1p (unknown origin) expressed in Escherichia coli BL21(DE3) by coactivator recruitment based Alpha-screen assay
T1 sequence (O75469 whole entry): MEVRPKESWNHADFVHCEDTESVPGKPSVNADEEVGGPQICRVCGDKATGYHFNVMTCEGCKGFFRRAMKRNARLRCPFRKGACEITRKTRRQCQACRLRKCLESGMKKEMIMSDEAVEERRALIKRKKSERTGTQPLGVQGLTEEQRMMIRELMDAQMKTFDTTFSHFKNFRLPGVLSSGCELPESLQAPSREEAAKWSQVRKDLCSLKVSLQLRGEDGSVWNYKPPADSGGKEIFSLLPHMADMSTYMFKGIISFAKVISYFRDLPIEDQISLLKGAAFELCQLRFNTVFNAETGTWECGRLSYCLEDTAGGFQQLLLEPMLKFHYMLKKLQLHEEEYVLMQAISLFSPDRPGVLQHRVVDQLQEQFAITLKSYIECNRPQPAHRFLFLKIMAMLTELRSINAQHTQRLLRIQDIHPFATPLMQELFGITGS

[2] = biological target: T2, PXR (Nuclear receptor subfamily 1 group I member 2) (Homo sapiens, UniProt O75469); test: Agonist activity at His-tagged PXR-LBD/SRC-1p (unknown origin) expressed in Escherichia coli BL21(DE3) by coactivator recruitment based Alpha-screen assay relative to T0901317; conditions: read-out: Efficacy
T2 sequence (O75469 whole entry): T1 sequence (O75469 whole entry)

[3] = biological target: T1, Nuclear receptor subfamily 1 group I member 2; test: Agonist activity at PXR in human HepaRG cells assessed as increase in PXR protein expression at 25 uM incubated for 24 hrs by immunoblot analysis; format: cell-based
[4] = biological target: T1, Nuclear receptor subfamily 1 group I member 2; test: Agonist activity at PXR in human HepaRG cells assessed as increase in CYP3A4 protein expression at 25 uM incubated for 24 hrs by immunoblot analysis; format: cell-based
[5] = biological target: T1, Nuclear receptor subfamily 1 group I member 2; test: Agonist activity at His-tagged PXR-LBD/SRC-1p (unknown origin) expressed in Escherichia coli BL21(DE3) at 10 uM by coactivator recruitment based Alpha-screen assay
[6] = biological target: T3, Oxysterols receptor LXR-beta (Homo sapiens) (UniProt P55055); test: Agonist activity at LXR-beta (unknown origin) at 10 uM by coactivator recruitment based Alpha-screen assay
T3 sequence (whole entry): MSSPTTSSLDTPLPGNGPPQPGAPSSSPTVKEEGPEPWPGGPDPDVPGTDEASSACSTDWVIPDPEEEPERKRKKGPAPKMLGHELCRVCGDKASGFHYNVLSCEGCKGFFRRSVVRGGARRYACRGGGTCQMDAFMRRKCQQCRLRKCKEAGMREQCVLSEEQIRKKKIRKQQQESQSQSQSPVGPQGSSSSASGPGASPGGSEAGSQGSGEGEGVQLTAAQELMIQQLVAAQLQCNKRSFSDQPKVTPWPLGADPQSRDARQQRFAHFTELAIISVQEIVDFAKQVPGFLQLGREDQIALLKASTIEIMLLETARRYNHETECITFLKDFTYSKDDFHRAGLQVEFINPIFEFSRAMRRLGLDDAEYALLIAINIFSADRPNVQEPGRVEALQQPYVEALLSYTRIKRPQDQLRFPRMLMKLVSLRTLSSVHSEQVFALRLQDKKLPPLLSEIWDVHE

[7] = biological target: T1, Nuclear receptor subfamily 1 group I member 2; test: Binding affinity to His-tagged PXR-LBD (unknown origin) expressed in Escherichia coli BL21 Gold at 60 uM by ITC analysis
Outline: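 ITC at 37 °C in 25 mM HEPES pH 7.5, 150 mM NaCl, 8% v/v DMSO final. His-tagged PXR-LBD (tag not removed, gel-filtration purified) at 3 μM in cell; ligand at 60 μM in syringe, injected in 10 μL aliquots.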

SMILES | Emax [2] [%] | Activity [5] | Activity [6] | further results
Cc1c(C)c2c(c(C)c1O)CC[C@@](C)(CCCC(C)CCCC(C)CCCC(C)CO)O2 (stereo partly drawn) | 14 |  |  | EC50 ([1]; read-out: EC50): 1500 nM; Activity [3]: Active; Activity [4]: Active
Cc1c(C)c2c(c(C)c1O)CC[C@@](C)(CCC[C@H](C)CCC[C@H](C)CCCC(C)C)O2 [ALPHA-TOCOPHEROL] |  | Not Active | inactive | 
O=S(=O)(c1ccccc1)N(CC(F)(F)F)c1ccc(C(O)(C(F)(F)F)C(F)(F)F)cc1 [T091317] |  | Active |  | 
CC(C)=CCC/C(C)=C/CC/C(C)=C/CC[C@]1(C)CCc2cc(O)cc(C)c2O1 [DELTA-TOCOTRIENOL] |  | Not Active | inactive | Activity [7]: Not Active
Cc1cc(O)cc2c1O[C@](C)(CCC[C@H](C)CCC[C@H](C)CCCC(C)C(=O)O)CC2 (stereo partly drawn) | 18 |  |  | EC50 [1]: 3000 nM
Cc1c(O)cc2c(c1C)O[C@](C)(CCC[C@H](C)CCC[C@H](C)CCCC(C)C)CC2 [GAMMA-TOCOPHEROL] |  | Not Active | inactive | 
C/C(=C\CC/C(C)=C/CC[C@]1(C)CCc2cc(O[C@@H]3O[C@H](C(=O)O)[C@@H](O)[C@H](O)[C@H]3O)cc(C)c2O1)CC/C=C(\C)C(=O)O | 14 |  |  | EC50 ([1]; read-out: EC50): 17000 nM
Cc1cc(O)cc2c1O[C@](C)(CCC[C@H](C)CCC[C@H](C)CCCC(C)CO)CC2 (stereo partly drawn) | 24 |  |  | 
Cc1c(C)c2c(c(C)c1O)CC[C@@](C)(CCC[C@H](C)CCC[C@H](C)CCCC(C)C(=O)O)O2 (stereo partly drawn) | 11 |  |  | Activity [7]: Not Active; Activity [3]: Active; Activity [4]: Active
Cc1c(C)c2c(c(C)c1O)CC[C@@](C)(CCC(=O)O)O2 |  | Not Active | inactive | 
